Experimental findings from ChEMBL document CHEMBL1135543, “Alpha(1)-adrenoceptor antagonists. 4. Pharmacophore-based design, synthesis, and biological evaluation of new imidazo-, benzimidazo-, and indoloarylpiperazine derivatives” (J Med Chem, 2002) are described below.

The target of experiment [1] is T1, 5-hydroxytryptamine receptor 1A (Rattus norvegicus, UniProt P19327).
T1 sequence (P19327 whole entry): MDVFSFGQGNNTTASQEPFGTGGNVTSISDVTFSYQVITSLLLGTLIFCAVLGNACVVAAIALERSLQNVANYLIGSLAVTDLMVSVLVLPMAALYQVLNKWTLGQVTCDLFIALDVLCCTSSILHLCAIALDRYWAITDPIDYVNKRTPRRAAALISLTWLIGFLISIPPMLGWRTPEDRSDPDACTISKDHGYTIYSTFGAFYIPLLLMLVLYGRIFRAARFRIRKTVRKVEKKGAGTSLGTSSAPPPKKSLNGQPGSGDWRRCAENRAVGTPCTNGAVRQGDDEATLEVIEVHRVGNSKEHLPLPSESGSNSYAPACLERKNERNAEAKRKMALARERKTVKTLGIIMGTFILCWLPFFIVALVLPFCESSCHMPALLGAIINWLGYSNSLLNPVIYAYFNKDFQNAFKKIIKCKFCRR
Briefly: Binding affinity against 5-hydroxytryptamine 1A receptor by displacing [3H]8-OH-DPAT radioligand in rat cortex membrane. The format is cell membranes. The method in brief:
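Rat cortex membranes, pre-incubated 10 min at 37 °C to remove endogenous 5-HT, stored at –80 °C, then resuspended in 50 mM Tris-HCl pH 7.4 (0.2–0.3 mg protein). GF/C filtration, scintillation counting.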

Experiment [2] addresses T2, Adrenergic receptor alpha-1 (Rattus norvegicus, UniProt P15823+P23944+P43140).
T2 sequence (P15823 whole entry): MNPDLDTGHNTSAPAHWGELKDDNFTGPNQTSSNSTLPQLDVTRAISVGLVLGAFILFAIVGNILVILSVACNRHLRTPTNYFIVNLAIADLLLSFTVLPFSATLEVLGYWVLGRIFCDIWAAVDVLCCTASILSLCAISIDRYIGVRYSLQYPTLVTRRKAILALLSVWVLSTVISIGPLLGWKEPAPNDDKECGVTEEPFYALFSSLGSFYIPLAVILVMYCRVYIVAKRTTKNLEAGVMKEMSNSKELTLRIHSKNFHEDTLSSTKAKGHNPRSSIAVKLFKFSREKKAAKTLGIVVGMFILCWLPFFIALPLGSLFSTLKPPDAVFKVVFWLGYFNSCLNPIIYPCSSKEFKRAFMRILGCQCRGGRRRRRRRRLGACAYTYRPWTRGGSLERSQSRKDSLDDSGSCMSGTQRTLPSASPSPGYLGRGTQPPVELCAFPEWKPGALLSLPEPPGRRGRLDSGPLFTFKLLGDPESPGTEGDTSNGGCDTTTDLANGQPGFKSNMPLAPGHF
T2 sequence (P23944 whole entry): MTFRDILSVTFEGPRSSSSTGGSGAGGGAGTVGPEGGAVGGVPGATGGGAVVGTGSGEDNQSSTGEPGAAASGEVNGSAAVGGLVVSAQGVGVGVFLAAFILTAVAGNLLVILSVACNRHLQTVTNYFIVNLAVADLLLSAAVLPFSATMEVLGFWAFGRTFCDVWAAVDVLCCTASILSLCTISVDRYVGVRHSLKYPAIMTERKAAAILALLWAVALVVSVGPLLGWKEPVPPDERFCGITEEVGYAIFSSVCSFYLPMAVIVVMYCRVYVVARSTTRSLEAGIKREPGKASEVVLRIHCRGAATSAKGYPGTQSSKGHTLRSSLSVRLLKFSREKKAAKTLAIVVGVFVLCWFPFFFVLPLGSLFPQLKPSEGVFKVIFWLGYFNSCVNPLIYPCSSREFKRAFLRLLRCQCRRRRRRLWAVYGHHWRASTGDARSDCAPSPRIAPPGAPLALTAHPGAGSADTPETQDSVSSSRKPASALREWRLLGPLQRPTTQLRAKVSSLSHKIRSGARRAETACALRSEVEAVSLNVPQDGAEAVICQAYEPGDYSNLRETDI
T2 sequence (P43140 whole entry): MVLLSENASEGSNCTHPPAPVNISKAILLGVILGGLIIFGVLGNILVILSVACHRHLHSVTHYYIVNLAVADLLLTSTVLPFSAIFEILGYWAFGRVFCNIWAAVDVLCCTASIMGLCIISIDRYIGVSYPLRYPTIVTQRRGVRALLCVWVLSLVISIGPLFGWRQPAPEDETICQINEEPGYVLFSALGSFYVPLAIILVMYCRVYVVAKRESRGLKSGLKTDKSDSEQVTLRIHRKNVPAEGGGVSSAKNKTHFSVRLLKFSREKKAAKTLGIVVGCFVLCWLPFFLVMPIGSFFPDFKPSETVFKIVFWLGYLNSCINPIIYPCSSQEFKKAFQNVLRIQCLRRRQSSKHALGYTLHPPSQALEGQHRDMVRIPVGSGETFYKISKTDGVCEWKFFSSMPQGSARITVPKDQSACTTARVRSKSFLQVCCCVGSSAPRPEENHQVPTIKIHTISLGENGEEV
Briefly: Binding affinity against Alpha-1 adrenergic receptor by displacing [3H]prazosin radioligand in rat cortex membrane. The format is cell membranes, Brain.

The target of experiment [3] is T3, Adrenergic receptor alpha-2 (Rattus norvegicus, UniProt P22086+P19328+P22909).
T3 sequence (P22086 whole entry): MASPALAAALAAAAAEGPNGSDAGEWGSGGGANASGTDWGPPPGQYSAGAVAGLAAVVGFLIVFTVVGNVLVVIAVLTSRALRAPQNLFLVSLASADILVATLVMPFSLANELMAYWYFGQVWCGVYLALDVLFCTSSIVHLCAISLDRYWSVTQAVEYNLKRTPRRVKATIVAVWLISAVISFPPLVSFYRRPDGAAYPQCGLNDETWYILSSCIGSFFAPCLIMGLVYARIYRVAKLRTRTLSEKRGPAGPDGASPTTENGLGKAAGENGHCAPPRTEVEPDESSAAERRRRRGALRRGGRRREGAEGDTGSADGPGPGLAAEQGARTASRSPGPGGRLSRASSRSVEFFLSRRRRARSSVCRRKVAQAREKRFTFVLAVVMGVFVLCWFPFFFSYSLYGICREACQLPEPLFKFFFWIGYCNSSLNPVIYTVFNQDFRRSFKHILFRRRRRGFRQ
T3 sequence (P19328 whole entry): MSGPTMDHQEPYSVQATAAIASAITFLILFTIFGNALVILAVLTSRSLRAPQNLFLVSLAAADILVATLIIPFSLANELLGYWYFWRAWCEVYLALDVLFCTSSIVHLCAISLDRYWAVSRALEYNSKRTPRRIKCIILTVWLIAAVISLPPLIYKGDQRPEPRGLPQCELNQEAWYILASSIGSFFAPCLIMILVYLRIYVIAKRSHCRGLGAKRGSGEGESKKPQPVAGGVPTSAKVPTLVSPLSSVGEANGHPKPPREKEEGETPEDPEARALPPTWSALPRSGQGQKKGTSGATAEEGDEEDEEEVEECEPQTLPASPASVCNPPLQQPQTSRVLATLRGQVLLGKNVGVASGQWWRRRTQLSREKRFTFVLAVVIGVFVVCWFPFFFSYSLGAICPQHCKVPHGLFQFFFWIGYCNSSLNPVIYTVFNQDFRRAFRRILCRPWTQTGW
T3 sequence (P22909 whole entry): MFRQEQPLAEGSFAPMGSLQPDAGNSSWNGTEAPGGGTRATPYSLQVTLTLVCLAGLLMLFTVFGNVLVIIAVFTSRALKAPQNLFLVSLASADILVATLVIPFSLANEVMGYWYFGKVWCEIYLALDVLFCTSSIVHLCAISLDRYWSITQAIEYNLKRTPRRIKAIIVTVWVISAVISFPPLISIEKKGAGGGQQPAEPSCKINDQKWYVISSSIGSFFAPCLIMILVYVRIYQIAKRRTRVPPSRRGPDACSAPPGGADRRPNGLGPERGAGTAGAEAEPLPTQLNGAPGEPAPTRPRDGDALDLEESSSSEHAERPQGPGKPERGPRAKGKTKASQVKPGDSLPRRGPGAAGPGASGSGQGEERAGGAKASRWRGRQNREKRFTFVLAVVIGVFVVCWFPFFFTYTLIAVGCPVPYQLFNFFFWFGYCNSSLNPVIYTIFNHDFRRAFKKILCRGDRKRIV
Briefly: Binding affinity against Alpha-2 adrenergic receptor by displacing [3H]rauwolscine radioligand in rat cortex membrane. The format is cell membranes, Brain.

The target in experiment [4] is T2, Adrenergic receptor alpha-1. Briefly: Intrinsic activity for displacement of [3H]prazosin from Alpha-1 adrenergic receptor of rat cerebral cortex membrane in the absence of 1 nM GTP. The format is tissue-based. The procedure, abridged:
(§1)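 [3H]prazosin competition on rat cerebral cortex membranes, run with and without GTP (1 nM in table footnote, 1 mM in text). The GTP shift is the ratio of the affinity constant with GTP to that without. Values are means ± SEM of three experiments.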
On the technique in general: Loss of bound radioactivity is the signal in a displacement assay; it reports binding, not function.

Experiment [5] has the same target. Put plainly: Intrinsic activity for displacement of [3H]prazosin from Alpha-1 adrenergic receptor of rat cerebral cortex membrane in the presence of 1 nM GTP. The format is tissue-based. The procedure, abridged:
as §1

Experiment [6] shares this target. Briefly: Intrinsic activity against Alpha-1 adrenergic receptor expressed as displacement of [3H]prazosin from rat cerebral cortex membrane in the absence of 1 nM GTP. The format is tissue-based. The method in brief:
as §1

For experiment [7] the target is unchanged. Put plainly: Intrinsic activity against Alpha-1 adrenergic receptor expressed as displacement of [3H]prazosin from rat cerebral cortex membrane in the presence of 1 nM GTP. Format: tissue-based. The method in brief:
as §1

For experiment [8] the target is unchanged. Briefly: Intrinsic activity for displacement of [3H]- prazosin from Alpha-1 adrenergic receptor of rat cerebral cortex membrane in the absence of 1 nM GTP. Format: tissue-based.
For experiment [9] the target is unchanged. Briefly: Intrinsic activity for displacement of [3H]- prazosin from Alpha-1 adrenergic receptor of rat cerebral cortex membrane in the presence of 1 nM GTP. The format is tissue-based.

On to `COc1ccccc1N1CCN(CCCCCCCn2nc(-n3ccnc3)ccc2=O)CC1`, for which the Ki (as a rule, the dissociation constant of the complex between target and ligand, obtained from inhibition or displacement) in [1] is 98.7 nM; in [2] it was 6 nM; in [3], 76.5 nM.
As for `COc1ccccc1N1CCN(CCCCn2nc(-n3cnc4ccccc43)ccc2=O)CC1`, the Ki in [4] amounted to 1.2 nM; in [1], 315 nM; in [5] it was 0.97 nM.
Consider `COc1ccccc1N1CCN(CCCCn2nc(-n3ccc4ccccc43)ccc2=O)CC1`, for which the Ki amounted to 253 nM in [1], 1 nM in experiment [6], 1.6 nM in [7] and 20 nM in experiment [3].
In the case of `O=c1ccc(-n2ccnc2)nn1CCCCCCCN1CCN(c2ccccc2Cl)CC1`, the Ki turned out to be 123 nM in [1]; 4.6 nM in [2]; 4.9 nM in [8]; 8.33 nM in experiment [9]; 24.5 nM in experiment [3].
